Laboratory results taken from publication PMC11566320 (Current Research in Pharmacology and Drug Discovery, 2024).
Read-outs that look alike come from different tables or passages of the source.

Tests used:
[1] = test system: HaCaT-II-4 cells; assay: Cellular fractionation / intracellular distribution by ICP-MS; format: cell-based, human; conditions: 3 μM, 24 h
Method in brief: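 HaCaT-II-4 cells adhered overnight at 37 °C, 5% CO2, then treated with 3 μM for 24 h. Washed thrice in cold PBS, trypsinised, pelleted (350 g, 5 min, 4 °C) and washed in PBS. Kit buffers gave the cytoplasmic fraction (on ice 5 min, 500 g), the membrane/organelle fraction (on ice 5 min, 8000 g) and a nuclear/cytoskeletal pellet. Results are % platinum per fraction; three independent experiments in triplicate, mean ± SEM.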

[2] = test system: mice; conditions: cited from earlier work
[3] = test system: BALB/c mice; assay: Preliminary cisplatin treatment in BALB/c mice; format: in vivo; conditions: 5 mg/kg dose, after few weeks of treatment, preliminary data
[4] = test system: HaCaT-II-4 cells; assay: Quantification of cellular uptake by ICP-MS; format: cell-based, human; conditions: 3 μM, maximum at 24 h
[5] = test system: DMBA/TPA-induced skin tumors in BALB/c mice; assay: DMBA/TPA induced skin carcinogenesis mouse model; format: in vivo; conditions: IP weekly; P-PENT 5 and 15 mg/kg, P-HEX 5, 15, 25 mg/kg, cisplatin 2.5 mg/kg
[6] = test system: HaCaT-II-4 cells; assay: Cytotoxicity, WST-1 cell viability assay; format: cell-based, human; conditions: read-out: IC50 against HaCaT-II-4 cells, 72 h post-treatment
Method in brief: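 HaCaT-II-4 cells (passage 15) in DMEM with 10% FBS and 1% penicillin-streptomycin were seeded at 10,000 cells/100 μL per well. They were exposed for 72 h to 3-fold serial dilutions, 0.023–150 μM. Medium was replaced with fresh DMEM plus WST-1 for 4 h at 37 °C, and absorbance was read at 450 nm for viability. Three independent trials, each in triplicate; mean ± SEM.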

[7] = test system: HaCaT-II-4 cells; assay: Cell death analysis by flow cytometry; format: cell-based, human; conditions: 3 μM
Method in brief: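 HaCaT-II-4 cells plated at 10^5 cells/ml in 6-well plates, adhered overnight, then exposed to 3 μM test compound for 48 or 72 h at 37 °C, 5% CO2, with a positive control. Harvested cells resuspended in Guava Nexin reagent (Annexin V-PE/7-AAD), 10 min in the dark. Flow cytometry on FL1-H vs FL2-H gave % early apoptosis, late apoptosis and necrosis. Three independent experiments in triplicate; mean ± SEM.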

[8] = test system: cancerous cells compared to the non-cancerous MCs; conditions: ref Khoury et al. (2022); cited from earlier work
[9] = of body weight in mice, ref O'Dwyer et al., 1985, Korst et al., 1997

N.N.[Cl][Pt][Cl] [Cisplatin]
accumulation in cytoplasmic fraction (CF) [1]: 38%
accumulation in membrane and organelle (MO) fraction [1]: 47%
accumulation in nuclear and cytoskeletal (NC) fraction [1]: 15%
MTD as platinum ([2]; BALB/c mice, ref Aston et al. (2017)): 3.9 mg Pt/Kg
mortality [3]: causes significant mortality
maximum cellular uptake [4]: 380 nmol/10^6 cells
week from which tumor volume was significantly decreased compared to control [5]: 4 week
IC50 [6]: 6.7 ± 0.76 µM
necrosis ([7]; 48 or 72 h): No evidence of significant necrosis
early and late apoptosis compared to the negative control ([7]; 48 h and 72 h): significant (p < 0.0001) increase in both early and late apoptosis

O=C1[O][Pt]2([NH][C@@H]3CCCC[C@H]3[NH]2)[O]C1=O [Oxaliplatin]
MTD as platinum [2, 9]: 9.82 mg Pt/Kg

N.N.O=C([O-])C1(C(=O)[O-])CCC1.[Pt+2] [Carboplatin]
MTD as platinum [2, 9]: 31.53 mg Pt/Kg

COc1ccnc2c1ccc1c(OC)ccnc12.NC1CCCCC1N.O=[N+]([O-])[O-].O=[N+]([O-])[O-].[OH-].[OH-].[Pt+4] [47OMESS(IV)]
greater selectivity toward the cancerous cells compared to the non-cancerous MCs [8]: 17–22 fold
